Assay outcomes as filed in PubChem BioAssay.
UPR CHOP act = activators of apoptotic arm of unfolded protein response (CHOP) | CHO-CHOP luciferase reporter, UPR activation, luminescence; percent of tunicamycin response over DMSO baseline | AID 449763 | 330,000 compounds, 0.34% hits | activation, % at 10 µM;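 active = at 10 µM dose, activation of 40% or more, normalized to positive control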;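 also: 100% = tunicamycin at 10 µg/mL and 0% = DMSO alone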
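Evaluation: % reporter activation, DMSO baseline versus tunicamycin full activation; System: CHO-CHOP luciferase reporter cell line; Input: 500 cells/well; Incubation: 6 h compound treatment, 37 °C; Measured by: Steady-Glo luciferase luminescence; Dosing: one dose, 10 µM in 0.5% DMSO; Buffer or medium: F12 medium, 10% FBS; Benchmarks: positive tunicamycin 10 µg/mL, negative DMSO alone.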
Mdm2-MdmX inh = disrupts the human Mdm2-MdmX interaction. O15151+Q00987. AID 485346. SaOS-2 split-luciferase Mdm2/MdmX complementation, luminescence. 330,000 compounds, 3% hits. inhibition, % at 8 µM;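 active = inhibition of at least 50% at 8 µM in the primary screen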
ABHD5 PLIN5 PPI = inhibitors of human ABHD5-perilipin-5 interaction; Q00G26+Q8WTS1; Split G. princeps luciferase complementation, luminescence, 4 h; inhibition, % at 4 µM; 360,000 compounds, 0.78% hits; AID 602281;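 active = inhibition above the mean inhibition across every tested compound plus 3 SD, cut at about 22% in these data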;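 also: 0% = DMSO only wells and the 100% control is not disclosed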
Target sequence (Q00G26 whole entry, looked up): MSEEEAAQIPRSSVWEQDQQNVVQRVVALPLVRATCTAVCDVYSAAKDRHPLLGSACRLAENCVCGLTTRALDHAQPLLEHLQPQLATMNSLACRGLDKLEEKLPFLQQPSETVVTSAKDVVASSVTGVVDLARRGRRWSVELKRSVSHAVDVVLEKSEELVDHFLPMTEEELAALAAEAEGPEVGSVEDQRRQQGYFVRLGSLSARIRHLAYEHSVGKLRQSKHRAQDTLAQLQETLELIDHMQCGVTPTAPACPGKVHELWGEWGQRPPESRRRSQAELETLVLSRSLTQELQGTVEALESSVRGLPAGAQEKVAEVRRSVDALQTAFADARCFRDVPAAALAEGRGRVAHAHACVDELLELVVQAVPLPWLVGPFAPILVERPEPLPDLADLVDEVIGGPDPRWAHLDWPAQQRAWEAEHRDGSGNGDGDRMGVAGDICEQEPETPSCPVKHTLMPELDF
Target sequence (Q8WTS1 whole entry, looked up): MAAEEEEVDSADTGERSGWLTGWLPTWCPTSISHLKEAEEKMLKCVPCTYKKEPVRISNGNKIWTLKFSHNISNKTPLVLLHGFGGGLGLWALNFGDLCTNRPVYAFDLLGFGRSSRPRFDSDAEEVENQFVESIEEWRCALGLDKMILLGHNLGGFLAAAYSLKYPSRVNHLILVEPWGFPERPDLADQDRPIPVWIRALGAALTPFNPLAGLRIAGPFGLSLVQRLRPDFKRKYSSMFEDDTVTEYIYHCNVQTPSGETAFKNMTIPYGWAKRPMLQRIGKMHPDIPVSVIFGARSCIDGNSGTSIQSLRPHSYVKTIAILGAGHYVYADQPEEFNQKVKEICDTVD
Granule exo inh = blocks lytic granule exocytosis; TALL-104 LAMP-1 surface exposure, flow cytometry; cells stimulated with thapsigargin and PMA; inhibition, % at 10 µM; 360,000 compounds, 0.66% hits; AID 651702;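 active = inhibition above about 55%, limit read from the data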
XBP1 UPR activ = activators of adaptive arm of unfolded protein response (XBP1); CHO-XBP1 luciferase reporter, IRE1-XBP1 UPR activation, luminescence; percent of tunicamycin response, DMSO as zero; activation, % at 20 µM; 330,000 compounds, 0.33% hits; AID 463104;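 active = versus positive control, 20 µM dose yields 30% or more activation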;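 also: 100% = tunicamycin at 10 µg/mL and 0% = DMSO only wells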
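Material – CHO cell line with stable XBP1 luciferase reporter · Buffer or medium – F12 plus 10% FBS · Compound – single point, 20 µM final compound, 1% DMSO · Schedule – 16-18 h cell attachment at 37 °C, then 6 h compound exposure · Signal – Steady-Glo luminescence read · Benchmarks – high control tunicamycin 10 µg/mL final, low control DMSO vehicle only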
ABHD5 PLIN5 conf = confirmation of human ABHD5-PLIN5 interaction inhibitors; 2,200 compounds, 67% hits; biochemical ABHD5-PLIN5 interaction, luminescence; AID 651612; shares compounds with ABHD5 PLIN5 PPI; inhibition, % at 4 µM; in the data active = inhibition above about 23%;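 also: 0% = DMSO vehicle wells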
HNF4 split-luc = counter-screen for ABHD5-PLIN5 inhibitors: HNF4 split-luciferase | 2,200 compounds, 77% hits | inhibition, % at 4 µM | shares compounds with ABHD5 PLIN5 PPI | HNF4 dimerization, luminescence, biochemical;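 active = mean inhibition across replicate wells exceeding the computed hit threshold, cut at about 13% in these data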;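 also: light from luciferase halves that rejoin when HNF4 fusion proteins dimerize; 0% = DMSO only wells and the 100% control is not given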
Numbers without * were called inactive. A selection: hits, their analogues and other compounds. The true share with any hit is near 4%.

What do the screens show for `Cc1nc2c(nnn2Cc2c(Cl)cccc2Cl)c(=O)[nH]1`?
UPR CHOP act: -2; Mdm2-MdmX inh: 23; ABHD5 PLIN5 PPI: -1; Granule exo inh: 0; XBP1 UPR activ: 1

How did CCOc1ccc(/C=C(\C#N)C(=O)c2c(C)[nH]c3ccccc23)cc1OC do in these assays?
UPR CHOP act: 3; Mdm2-MdmX inh: 10; ABHD5 PLIN5 PPI: 3; Granule exo inh: -1; XBP1 UPR activ: -1

How did O=c1c2c3nc4ccccc4nc3n(Cc3ccccc3)c2ncn1Cc1ccco1 do in these assays?
ABHD5 PLIN5 PPI: 44*; Granule exo inh: 93*; ABHD5 PLIN5 conf: 96*; HNF4 split-luc: 95*

Results for C#CCOCCOCCOCCNc1nc(N2CCN(C(=O)CCCCCCCCCCNC(=O)[C@@H](CCC(=O)O)n3cc(CCCCCN)nn3)CC2)nc(N2CCN(C(=O)CCCCCCCCCCNC(=O)[C@H](CCCCN)n3cc(C[C@@H](C)CC)nn3)CC2)n1 ?
UPR CHOP act: 0; Mdm2-MdmX inh: 12; ABHD5 PLIN5 PPI: 41*; Granule exo inh: -1; XBP1 UPR activ: -2; ABHD5 PLIN5 conf: 17; HNF4 split-luc: -7

Results for O=C(N/N=C/C(Br)=C/c1ccccc1)C(O)c1ccccc1 (configuration not stated) ?
UPR CHOP act: 5; Mdm2-MdmX inh: -18; ABHD5 PLIN5 PPI: 25*; Granule exo inh: 6; XBP1 UPR activ: 2; ABHD5 PLIN5 conf: 3; HNF4 split-luc: 34*

What do the screens show for `COc1cccc(/C=C2/CCC(CN(C)C)C2=O)c1` (configuration not stated)?
ABHD5 PLIN5 PPI: 58*; Granule exo inh: 16; ABHD5 PLIN5 conf: 101*; HNF4 split-luc: 104*

How did COc1ccc(NC(=O)c2cccc3c(Br)cccc23)cc1 do in these assays?
UPR CHOP act: 3; Mdm2-MdmX inh: 5; ABHD5 PLIN5 PPI: -5; Granule exo inh: -13; XBP1 UPR activ: -1

Results for COc1ccc(N(CC(=O)NCCC2=CCCCC2)S(=O)(=O)c2ccccc2)cc1OC ?
UPR CHOP act: 1; Mdm2-MdmX inh: 15; ABHD5 PLIN5 PPI: 5; Granule exo inh: 1; XBP1 UPR activ: -3

What do the screens show for `O=C(Nc1nnc(-c2ccco2)o1)c1ccc(S(=O)(=O)N2CCCC2)cc1`?
UPR CHOP act: 1; Mdm2-MdmX inh: 10; ABHD5 PLIN5 PPI: 3; Granule exo inh: -2; XBP1 UPR activ: 0

What do the screens show for `CCOC(=O)N1CCc2c(sc(NC(=O)CCS(=O)(=O)c3ccccc3)c2C(N)=O)C1`?
UPR CHOP act: 2; Mdm2-MdmX inh: 10; ABHD5 PLIN5 PPI: 30*; Granule exo inh: 21; XBP1 UPR activ: -2; ABHD5 PLIN5 conf: 24*; HNF4 split-luc: 37*

Results for CCN(CC)C(=S)SCC(=O)c1c(C)[nH]c2ccccc12 ?
UPR CHOP act: 2; Mdm2-MdmX inh: -24; ABHD5 PLIN5 PPI: -1; Granule exo inh: 2; XBP1 UPR activ: 1

What do the screens show for `CC(O)CC(=O)OC[C@]12CC[C@H]3[C@@](C)(CC[C@H]4C(C)(C)CCC[C@]34C)[C@@H]1CC(C1=CC(=O)OC1O)O2` (some centres not stated)?
ABHD5 PLIN5 PPI: 80*; Granule exo inh: 56*; ABHD5 PLIN5 conf: 97*; HNF4 split-luc: 71*

What do the screens show for `CCC(=O)Nc1ccc(-c2nnc(-c3ccccc3)o2)cc1`?
UPR CHOP act: 1; Mdm2-MdmX inh: 15; ABHD5 PLIN5 PPI: -7; Granule exo inh: -2; XBP1 UPR activ: 1

Results for CC(=O)N1N=C(c2cccs2)CC1c1ccc(Br)cc1 (configuration not stated) ?
UPR CHOP act: 8; Mdm2-MdmX inh: -62; ABHD5 PLIN5 PPI: -2; Granule exo inh: -1; XBP1 UPR activ: -2

Results for O=[N+]([O-])c1ccc(NC(=S)NCCc2ccccc2)cc1 ?
UPR CHOP act: 1; Mdm2-MdmX inh: 15; ABHD5 PLIN5 PPI: -7; Granule exo inh: 1; XBP1 UPR activ: 3

What do the screens show for `CCc1noc(C)c1C(=O)N1CCN(S(=O)(=O)c2cccs2)CC1`?
UPR CHOP act: 0; Mdm2-MdmX inh: 16; ABHD5 PLIN5 PPI: -5; Granule exo inh: 2; XBP1 UPR activ: -4

What do the screens show for `Cc1ccc(NC(=O)c2sc(Cl)nc2-c2ccccc2)cc1`?
UPR CHOP act: -1; Mdm2-MdmX inh: 6; ABHD5 PLIN5 PPI: 3; Granule exo inh: -2; XBP1 UPR activ: -5

Results for COc1ccc(C(=O)/C=C/c2ccc(OC)c(O)c2)c(F)c1 ?
UPR CHOP act: 5; Mdm2-MdmX inh: -4; ABHD5 PLIN5 PPI: 29*; Granule exo inh: 6; XBP1 UPR activ: 1; ABHD5 PLIN5 conf: 55*; HNF4 split-luc: 50*

What do the screens show for `Cc1ccc(NC(=O)CC2S/C(=N/N=C/c3c[nH]c4ccccc34)NC2=O)cc1` (configuration not stated)?
UPR CHOP act: 2; Mdm2-MdmX inh: 23; ABHD5 PLIN5 PPI: 26*; Granule exo inh: 3; XBP1 UPR activ: -1; ABHD5 PLIN5 conf: 16; HNF4 split-luc: 14*

Results for Cn1c(CN2CCCC2)nc2cc(NC(=O)c3ccc(Cl)cc3)ccc21 ?
UPR CHOP act: 1; Mdm2-MdmX inh: 7; ABHD5 PLIN5 PPI: 49*; Granule exo inh: 0; XBP1 UPR activ: -1; ABHD5 PLIN5 conf: 6; HNF4 split-luc: -1

How did O=C(O)c1cc(-c2ccc(-c3ccc(F)cc3)o2)nc2ccccc12 do in these assays?
UPR CHOP act: 4; Mdm2-MdmX inh: 5; ABHD5 PLIN5 PPI: 31*; Granule exo inh: 4; XBP1 UPR activ: -4; ABHD5 PLIN5 conf: 20; HNF4 split-luc: 61*

Results for C=CCn1c(SCc2ccc3c(c2)OCO3)nc2scc(-c3ccco3)c2c1=O ?
UPR CHOP act: -2; Mdm2-MdmX inh: 22; ABHD5 PLIN5 PPI: 36*; Granule exo inh: -1; XBP1 UPR activ: -3; ABHD5 PLIN5 conf: 17; HNF4 split-luc: 10

What do the screens show for `Cc1nnsc1C(=O)Nc1cccc(Cl)c1`?
UPR CHOP act: -1; Mdm2-MdmX inh: 8; ABHD5 PLIN5 PPI: 0; Granule exo inh: inconclusive; XBP1 UPR activ: 1

What do the screens show for `CC(Sc1ccsc1[N+](=O)[O-])C(=O)NCc1ccco1` (configuration not stated)?
UPR CHOP act: -1; Mdm2-MdmX inh: 10; ABHD5 PLIN5 PPI: 28*; Granule exo inh: 0; XBP1 UPR activ: 0; ABHD5 PLIN5 conf: 10; HNF4 split-luc: 21*
